pIC50, pKi: −log10 of the molar value.
Assays:
[1] = test system: HEK293; assay: Antagonistic activity was measured by the adhesion of HEK 293 cells transfected with human alphaV-beta3 to vitronectin-coated plates; type: functional, cell-based
How it was run: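 HEK 293 cells transfected with human αvβ3 are allowed to adhere to vitronectin-coated plates. IC50 comes from two experiments run in triplicate, with an internal reference standard included.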

[2] = target: Integrin alpha-V/beta-3 (Homo sapiens, UniProt P05106+P06756); assay: Antagonistic activity for human vitronectin receptor (alphaV-beta3) from platelets; type: functional
Integrin alpha-V/beta-3, sequence (P05106 27-788 limits assumed): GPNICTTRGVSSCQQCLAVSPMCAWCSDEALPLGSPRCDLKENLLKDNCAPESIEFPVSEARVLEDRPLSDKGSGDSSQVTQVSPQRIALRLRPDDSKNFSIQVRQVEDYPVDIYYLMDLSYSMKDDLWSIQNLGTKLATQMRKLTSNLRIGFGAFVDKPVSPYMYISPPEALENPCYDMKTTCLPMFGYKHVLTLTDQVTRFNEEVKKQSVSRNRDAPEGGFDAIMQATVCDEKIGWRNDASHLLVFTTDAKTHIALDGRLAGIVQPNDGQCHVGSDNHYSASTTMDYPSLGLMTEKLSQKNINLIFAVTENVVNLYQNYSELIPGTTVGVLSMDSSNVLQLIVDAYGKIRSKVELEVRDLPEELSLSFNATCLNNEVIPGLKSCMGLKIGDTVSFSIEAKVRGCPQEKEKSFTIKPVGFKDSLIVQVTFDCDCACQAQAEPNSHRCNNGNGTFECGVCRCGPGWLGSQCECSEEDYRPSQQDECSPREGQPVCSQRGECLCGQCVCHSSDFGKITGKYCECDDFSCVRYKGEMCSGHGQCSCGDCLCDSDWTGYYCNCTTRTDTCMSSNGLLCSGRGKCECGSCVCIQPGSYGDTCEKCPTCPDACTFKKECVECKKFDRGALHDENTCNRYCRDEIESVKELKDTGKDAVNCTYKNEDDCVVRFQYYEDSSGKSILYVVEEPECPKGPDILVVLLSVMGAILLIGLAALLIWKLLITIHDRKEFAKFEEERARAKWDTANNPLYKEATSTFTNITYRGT
Integrin alpha-V/beta-3, sequence (P06756 31-889 limits assumed): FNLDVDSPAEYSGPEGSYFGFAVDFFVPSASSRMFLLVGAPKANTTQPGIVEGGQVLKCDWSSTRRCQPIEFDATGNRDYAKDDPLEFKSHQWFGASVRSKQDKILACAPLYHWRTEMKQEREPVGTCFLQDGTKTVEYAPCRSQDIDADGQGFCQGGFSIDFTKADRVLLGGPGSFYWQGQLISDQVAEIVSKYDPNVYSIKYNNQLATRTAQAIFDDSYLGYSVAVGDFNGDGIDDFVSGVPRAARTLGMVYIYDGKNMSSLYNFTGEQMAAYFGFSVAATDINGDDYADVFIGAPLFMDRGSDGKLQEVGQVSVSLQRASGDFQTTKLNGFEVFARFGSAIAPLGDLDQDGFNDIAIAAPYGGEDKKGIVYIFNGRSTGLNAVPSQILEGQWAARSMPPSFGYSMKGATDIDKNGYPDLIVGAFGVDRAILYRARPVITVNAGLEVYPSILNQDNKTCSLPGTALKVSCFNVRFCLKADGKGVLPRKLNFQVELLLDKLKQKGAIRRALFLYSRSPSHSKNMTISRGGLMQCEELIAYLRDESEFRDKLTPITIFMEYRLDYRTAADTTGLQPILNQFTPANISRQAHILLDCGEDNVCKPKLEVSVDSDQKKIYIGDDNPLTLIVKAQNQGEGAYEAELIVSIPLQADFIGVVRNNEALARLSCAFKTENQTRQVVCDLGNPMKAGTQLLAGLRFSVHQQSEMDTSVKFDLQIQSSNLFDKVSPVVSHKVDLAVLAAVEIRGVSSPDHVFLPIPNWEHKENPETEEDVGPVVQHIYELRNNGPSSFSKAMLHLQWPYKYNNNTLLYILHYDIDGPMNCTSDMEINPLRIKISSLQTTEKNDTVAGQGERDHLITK
Integrin alpha-V/beta-3, sequence (P06756 891-1048 limits assumed): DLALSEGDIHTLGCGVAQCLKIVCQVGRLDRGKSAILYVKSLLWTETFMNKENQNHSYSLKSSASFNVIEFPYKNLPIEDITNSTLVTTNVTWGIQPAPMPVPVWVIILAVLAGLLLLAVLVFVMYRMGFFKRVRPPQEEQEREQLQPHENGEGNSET
How it was run: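 Competitive binding to human αvβ3 purified from platelets; a tritiated RGD peptide is the displaced ligand. Ki values are the means of two to three separate experiments, with typical assay variability of ±10%.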

[3] = Biological half-life measured in plasma of rat; type: ADME, organism-based
[4] = species on record: Rattus norvegicus; assay: Compound was measured for in vitro efficacy in blocking vitronectin-induced migration of rat aortic smooth muscle cells (RASMC); type: functional, cell-based
[5] = (§1) Plasma clearance was measured in rat; type: ADME, organism-based; details: plasma
[6] = Oral bioavailability in rat; type: ADME, organism-based; details: in vivo
[7] = species on record: Rattus norvegicus; assay: as §1; type: ADME, organism-based; details: in vivo
[8] = Bioavailability was measured in rat after oral administration; 2-4; type: ADME, organism-based; details: in vivo, read-out: Bioavailabiility
[9] = Biological half-life measured in plasma of rat; 22-25; type: ADME, organism-based
[10] = species on record: Rattus norvegicus; assay: Maximum plasma concentration of compound was measured in rat; type: ADME, organism-based; details: in vivo
[11] = Bioavailability was measured in rat after oral administration; 3-7; type: ADME, organism-based; details: in vivo, read-out: Bioavailabiility
[12] = Biological half-life measured in plasma of rat; 9-16; type: ADME, organism-based

pKi [2]	pIC50 [4]	clearance [5]	SMILES	pIC50 [1]	further results
8.00			Cc1ccc2nc(CN(C)C(=O)c3ccc4c(c3)CNC(=O)[C@H](CC(=O)O)N4)nc-2[nH]1	5.60	
8.52			CN(Cc1nc2ccc[nH]c-2n1)C(=O)c1ccc2c(c1)CN(C)C(=O)[C@H](CC(=O)O)N2	6.57	
7.35	5.80	1.8 mL/min/kg	Cc1ccc2nc(CNC(=O)c3ccc4c(c3)CN(C)C(=O)[C@H](CC(=O)O)N4)nc-2[nH]1	5.05	half-life [3]: 92 min; bioavailability [6]: 8%
6.15			Cc1cc(C)c2[nH]c(CN(C)C(=O)c3ccc4c(c3)CN(C)C(=O)[C@H](CC(=O)O)N4)nc2n1		
8.52	6.77	17 mL/min/kg	Cc1ccc2[nH]c(CN(C)C(=O)c3ccc4c(c3)CN(C)C(=O)[C@H](CC(=O)O)N4)nc2n1	6.35	clearance [7]: 19 mL/min/kg; bioavailability [8]: 4%; half-life [9]: 25 min
7.64			CN(Cc1nc2ncncc2[nH]1)C(=O)c1ccc2c(c1)CN(C)C(=O)[C@H](CC(=O)O)N2	5.30	
	6.43	35 mL/min/kg	CN(Cc1nc2ccccc2[nH]1)C(=O)c1ccc2c(c1)CN(C)C(=O)[C@H](CC(=O)O)N2		Cmax [10]: 819 ng/mL; bioavailability [11]: 7%; half-life [12]: 16 min
7.05			Cc1ccc2[nH]c(CNC(=O)c3ccc4c(c3)CNC(=O)[C@H](CC(=O)O)N4)nc2n1 (racemic)	4.70	
7.30			COCCN1Cc2cc(C(=O)NCc3nc4ccc(C)[nH]c-4n3)ccc2N[C@@H](CC(=O)O)C1=O (racemic)	5.00	
7.72			CN(Cc1nc2cc[nH]nc-2n1)C(=O)c1ccc2c(c1)CN(C)C(=O)[C@H](CC(=O)O)N2 (racemic)	5.82	
8.40			CC(C)N1Cc2cc(C(=O)N(C)Cc3nc4ncccc4[nH]3)ccc2N[C@@H](CC(=O)O)C1=O (racemic)	5.70	
7.22			Cc1ccc2[nH]c(CNC(=O)c3ccc4c(c3)CN(Cc3ccccc3)C(=O)[C@H](CC(=O)O)N4)nc2n1 (racemic)		
7.89			Cc1ccc2nc(CN(C)C(=O)c3ccc4c(c3)CN(Cc3ccccc3)C(=O)[C@H](CC(=O)O)N4)nc-2[nH]1 (racemic)	6.80	
8.60	6.64	31 mL/min/kg	COCCN1Cc2cc(C(=O)N(C)Cc3nc4ncccc4[nH]3)ccc2N[C@@H](CC(=O)O)C1=O (racemic)	6.30	Cmax [10]: 692 ng/mL; half-life [3]: 25 min; bioavailability [6]: 4%
8.60	6.33	55 mL/min/kg	CN(Cc1nc2ccc[nH]c-2n1)C(=O)c1ccc2c(c1)CN(CCC(C)(C)C)C(=O)[C@H](CC(=O)O)N2 (racemic)	6.60	Cmax [10]: 555 ng/mL; half-life [3]: 14 min; bioavailability [6]: < 1%

Reference: ChEMBL document CHEMBL1130667, “Discovery of an imidazopyridine-containing 1,4-benzodiazepine nonpeptide vitronectin receptor (alpha v beta 3) antagonist with efficacy in a restenosis model” (Bioorg Med Chem Lett, 1998)
